From ChEMBL document CHEMBL3826943, “Design, synthesis and evaluation of 6-aryl-indenoisoquinolone derivatives dual targeting ERα and VEGFR-2 as anti-breast cancer agents” (Eur J Med Chem, 2016)
The source made the active and inactive calls. The rule behind the calls is not given here.

What was measured:
Estrogen receptor = molecular target: T1, Estrogen receptor (Homo sapiens, UniProt P03372); test: Displacement of fluorescein-labeled estrogen ligand from recombinant ER-alpha (unknown origin) incubated for 2 hrs by fluorescence polarization assay
T1 sequence (P03372 whole entry): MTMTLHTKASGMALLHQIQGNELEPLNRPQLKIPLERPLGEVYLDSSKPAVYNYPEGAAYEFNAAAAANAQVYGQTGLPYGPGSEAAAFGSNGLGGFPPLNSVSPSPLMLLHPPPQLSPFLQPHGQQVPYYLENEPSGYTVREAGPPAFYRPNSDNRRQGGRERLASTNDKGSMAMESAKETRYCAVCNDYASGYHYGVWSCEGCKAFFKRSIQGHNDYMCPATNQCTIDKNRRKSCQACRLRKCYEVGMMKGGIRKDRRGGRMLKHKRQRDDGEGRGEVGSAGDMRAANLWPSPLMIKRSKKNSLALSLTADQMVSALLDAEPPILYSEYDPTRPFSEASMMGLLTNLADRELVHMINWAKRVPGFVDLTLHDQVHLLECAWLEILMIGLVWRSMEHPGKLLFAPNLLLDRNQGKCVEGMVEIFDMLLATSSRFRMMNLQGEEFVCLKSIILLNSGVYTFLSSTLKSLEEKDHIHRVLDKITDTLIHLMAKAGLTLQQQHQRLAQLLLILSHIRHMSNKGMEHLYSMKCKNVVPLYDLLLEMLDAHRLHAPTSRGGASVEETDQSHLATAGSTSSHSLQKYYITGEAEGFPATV

MCF7 = test: Antiproliferative activity against human MCF7 cells incubated for 48 hrs by MTT assay; assay type: functional, cell-based; conditions: MCF7, 48 h
In short: (§1)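 Cells kept in RPMI1640 with 10% FBS, penicillin/streptomycin, 37 °C, 5% CO2. Seeded at 1×10^5/mL, allowed 24 h, then exposed to compound at 1×10^-4, 1×10^-5, 1×10^-6 and 1×10^-7 mol/L for 48 h; controls got medium with 1% DMSO. MTT added for 4 h in the dark, formazan dissolved in DMSO, absorbance at 490 nm used for IC50.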

MDA-MB-231 = test: Antiproliferative activity against human MDA-MB-231 cells incubated for 48 hrs by MTT assay; assay type: functional, cell-based; conditions: MDA-MB-231, 48 h; in short: as §1
Ishikawa = test: Antiproliferative activity against human Ishikawa cells incubated for 48 hrs by MTT assay; assay type: functional, cell-based; in short: as §1
[1] = molecular target: T2, Vascular endothelial growth factor receptor 2 (Homo sapiens, UniProt P35968)
T2 sequence (P35968 whole entry): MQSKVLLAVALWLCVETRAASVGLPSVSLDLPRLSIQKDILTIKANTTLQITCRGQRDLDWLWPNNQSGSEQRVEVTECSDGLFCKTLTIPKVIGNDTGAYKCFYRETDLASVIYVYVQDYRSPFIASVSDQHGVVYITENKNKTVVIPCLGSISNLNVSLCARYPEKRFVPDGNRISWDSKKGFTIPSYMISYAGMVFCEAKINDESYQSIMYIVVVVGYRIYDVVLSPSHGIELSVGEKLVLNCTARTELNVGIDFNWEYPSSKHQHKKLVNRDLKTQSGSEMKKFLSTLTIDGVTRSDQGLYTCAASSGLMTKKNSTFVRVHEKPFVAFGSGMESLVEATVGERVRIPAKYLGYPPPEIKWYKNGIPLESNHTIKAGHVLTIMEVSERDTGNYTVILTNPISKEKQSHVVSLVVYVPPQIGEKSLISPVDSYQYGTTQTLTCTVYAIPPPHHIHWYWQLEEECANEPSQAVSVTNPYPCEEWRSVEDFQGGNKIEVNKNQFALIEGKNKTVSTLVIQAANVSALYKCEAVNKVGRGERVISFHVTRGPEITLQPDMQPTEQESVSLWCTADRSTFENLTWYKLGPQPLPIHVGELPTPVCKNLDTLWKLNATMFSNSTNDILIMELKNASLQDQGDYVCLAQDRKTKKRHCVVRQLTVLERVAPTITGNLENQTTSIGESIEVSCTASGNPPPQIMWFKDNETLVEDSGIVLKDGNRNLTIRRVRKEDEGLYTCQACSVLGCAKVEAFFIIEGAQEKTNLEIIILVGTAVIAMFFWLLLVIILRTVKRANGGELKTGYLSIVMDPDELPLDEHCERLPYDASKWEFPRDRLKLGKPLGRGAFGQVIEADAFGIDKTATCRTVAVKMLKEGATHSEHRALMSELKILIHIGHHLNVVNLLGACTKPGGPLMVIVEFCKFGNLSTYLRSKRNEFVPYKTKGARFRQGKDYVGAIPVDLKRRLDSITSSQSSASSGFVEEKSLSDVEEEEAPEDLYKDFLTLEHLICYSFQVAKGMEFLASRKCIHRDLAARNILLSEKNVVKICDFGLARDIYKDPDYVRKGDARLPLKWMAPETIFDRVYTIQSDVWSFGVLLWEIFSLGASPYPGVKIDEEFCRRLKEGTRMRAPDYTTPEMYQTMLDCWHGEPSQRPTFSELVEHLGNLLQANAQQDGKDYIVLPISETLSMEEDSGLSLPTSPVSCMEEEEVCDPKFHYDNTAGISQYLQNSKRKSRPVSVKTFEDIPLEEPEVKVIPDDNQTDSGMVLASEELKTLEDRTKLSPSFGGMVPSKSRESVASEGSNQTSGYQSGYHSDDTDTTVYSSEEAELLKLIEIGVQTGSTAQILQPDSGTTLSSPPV

HUVEC = test: Antiangiogenic activity in HUVEC assessed as inhibition of cell proliferation incubated for 48 hrs by MTT assay; assay type: functional, cell-based; conditions: Homo sapiens; in short: as §1
[2] = molecular target: T2, Vascular endothelial growth factor receptor 2; test: Inhibition of VEGFR2 in HUVEC assessed as reduction in expression of phosphorylated VEGFR2 incubated for 24 hrs by Western blot analysis; assay type: cell-based
In short: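 HUVEC treated 24 h, washed with PBS, lysed on ice in Tris/SDS/glycerol/β-mercaptoethanol buffer. Protein measured by BCA, equal amounts run on 12% SDS-PAGE, semi-dry transfer to PVDF. Primary antibodies (p-VEGFR-2, VEGFR-2) overnight at 4 °C, HRP secondary 1 h at 37 °C, ECL detection. Phosphorylation rate by densitometry, mean ± SD, n=3.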

[3] = molecular target: T2, Vascular endothelial growth factor receptor 2; test: Inhibition of VEGFR2 in human MCF7 cells assessed as reduction in expression of phosphorylated VEGFR2 at 0.25 to 1 uM incubated for 24 hrs by Western blot analysis; assay type: cell-based
In short: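 MCF-7 cells treated 24 h, lysed on ice, protein quantified by BCA, equal loads separated on 12% SDS-PAGE and blotted to PVDF. Probed for p-VEGFR-2 and total VEGFR-2 overnight at 4 °C, HRP secondary 1 h at 37 °C, chemiluminescence on film. VEGFR-2 phosphorylation rate by densitometry, mean ± SD (n=3).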

[4] = molecular target: T2, Vascular endothelial growth factor receptor 2; conditions: HUVEC, at 1 µM
[5] = molecular target: T2, Vascular endothelial growth factor receptor 2; conditions: MCF7, at 1 µM
[6] = molecular target: T2, Vascular endothelial growth factor receptor 2; conditions: MCF7, at 1 µM; remark: listed apart in the source

SMILES | IC50 (Estrogen receptor) [µM] | IC50 (MCF7) [nM] | IC50 (MDA-MB-231) [nM] | IC50 ([1]; read-out: IC50) [nM] | inhibition [2] | inhibition [3] | inhibition [4] | inhibition [5] | inhibition [6] | IC50 [1] | IC50 (Ishikawa) [µM] | IC50 (HUVEC) [µM]
COc1ccc2c(c1)C(=O)c1c-2n(-c2ccc(OCCCN3CCCCC3)cc2)c(=O)c2cc(OC)ccc12 | 38.3 | 7800 | 21700 |  |  |  |  |  |  | Not Active | 4.5 | > 100
COc1ccc2c(c1)C(=O)c1c-2n(-c2ccc(OCCN3CCOCC3)cc2)c(=O)c2cc(OC)ccc12 | > 100 | > 100000 | > 100000 |  |  |  |  |  |  | Not Active | > 100 | > 100
CCN(CC)CCNC(=O)c1c(C)[nH]c(/C=C2\C(=O)Nc3ccc(F)cc32)c1C [SUNITINIB] |  |  |  |  |  |  |  |  |  |  |  | 0.8
O=C1c2cc(O)ccc2-c2c1c1ccc(O)cc1c(=O)n2-c1ccc(OCCN2CCOCC2)cc1 | 19.8 | > 100000 | > 100000 |  |  |  |  |  |  | Not Active | > 100 | > 100
CC/C(=C(\c1ccccc1)c1ccc(OCCN(C)C)cc1)c1ccccc1 [TAMOXIFEN] |  | 5300 | 13900 |  |  |  |  |  |  |  | 6 | 
COc1ccc2c(c1)C(=O)c1c-2n(-c2ccc(OCCCN3CCN(C)CC3)cc2)c(=O)c2cc(OC)ccc12 | 35.2 | > 100000 | > 100000 |  |  |  |  |  |  | Not Active | > 100 | > 100
COc1ccc2c(c1)C(=O)c1c-2n(-c2ccc(OCCCN3CCCC3)cc2)c(=O)c2cc(OC)ccc12 | 40.3 | 3200 | 3000 |  |  |  |  |  |  | Not Active | 12.8 | 5.1
COc1ccc2c(c1)C(=O)c1c-2n(-c2ccc(OCCCN3CCOCC3)cc2)c(=O)c2cc(OC)ccc12 | > 100 | > 100000 | > 100000 |  |  |  |  |  |  | Not Active | > 100 | > 100
CN(C)CCOc1ccc(-n2c3c(c4ccc(O)cc4c2=O)C(=O)c2cc(O)ccc2-3)cc1 | 7.6 | 3800 | 3300 | 330 |  |  |  |  |  |  | 5.1 | 4.6

More lines, in order of falling IC50 (MCF7), values ahead:

IC50 (Estrogen receptor) [µM] | IC50 (MCF7) [nM] | IC50 (MDA-MB-231) [nM] | IC50 ([1]; read-out: IC50) [nM] | inhibition [2] | inhibition [3] | inhibition [4] | inhibition [5] | inhibition [6] | IC50 [1] | SMILES | IC50 (Ishikawa) [µM] | IC50 (HUVEC) [µM]
10.6 | 2500 | 4100 |  |  |  |  |  |  | Not Active | CN1CCN(CCOc2ccc(-n3c4c(c5ccc(O)cc5c3=O)C(=O)c3cc(O)ccc3-4)cc2)CC1 | 6.1 | 1.1
39.8 | 2300 | 1500 |  |  |  |  |  |  | Not Active | CCN(CC)CCCOc1ccc(-n2c3c(c4ccc(OC)cc4c2=O)C(=O)c2cc(OC)ccc2-3)cc1 | 4.1 | 16
39.4 | 1400 | 600 |  |  |  |  |  |  | Not Active | COc1ccc2c(c1)C(=O)c1c-2n(-c2ccc(OCCCN(C)C)cc2)c(=O)c2cc(OC)ccc12 | 9.6 | 25
7.2 | 1200 | 500 | 99 | Dose-dependent effect | Active | Active | Active | Active |  | O=C1c2cc(O)ccc2-c2c1c1ccc(O)cc1c(=O)n2-c1ccc(OCCN2CCCC2)cc1 | 8.2 | 0.8
3.4 | 1100 | 800 | 250 |  |  |  |  |  |  | O=C1c2cc(O)ccc2-c2c1c1ccc(O)cc1c(=O)n2-c1ccc(OCCN2CCCCC2)cc1 | 4.3 | 1.3
23.3 | 1100 | > 100000 |  |  |  |  |  |  | Not Active | COc1ccc2c(c1)C(=O)c1c-2n(-c2ccc(OCCN3CCN(C)CC3)cc2)c(=O)c2cc(OC)ccc12 | 10.9 | 12
24.4 | 1100 | 1100 | 3900 |  |  |  |  |  |  | COc1ccc2c(c1)C(=O)c1c-2n(-c2ccc(OCCN(C)C)cc2)c(=O)c2cc(OC)ccc12 | 10.6 | 35.6
6.7 | 800 | 1000 | 120 |  |  |  |  |  |  | CCN(CC)CCOc1ccc(-n2c3c(c4ccc(O)cc4c2=O)C(=O)c2cc(O)ccc2-3)cc1 | 4 | 1.8
18.7 | 700 | 1300 | 1030 |  |  |  |  |  |  | CCN(CC)CCOc1ccc(-n2c3c(c4ccc(OC)cc4c2=O)C(=O)c2cc(OC)ccc2-3)cc1 | 6.7 | 11.4
17.7 | 700 | 700 |  |  |  |  |  |  | Not Active | COc1ccc2c(c1)C(=O)c1c-2n(-c2ccc(OCCN3CCCC3)cc2)c(=O)c2cc(OC)ccc12 | 8.7 | > 100
24.9 | 300 | 2800 |  |  |  |  |  |  | Not Active | COc1ccc2c(c1)C(=O)c1c-2n(-c2ccc(OCCN3CCCCC3)cc2)c(=O)c2cc(OC)ccc12 | 9.6 | > 100
